M1 agonist – activates the M1 muscarinic receptor; B-score at 10 µM; CHO-M1 cells, Fluo-4 calcium fluorescence, agonist mode; hits give high values; hit rate 3% among 64,000; AID 626;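 active means fluorescence rise, raw or as B-score row- and column-corrected plate score, outside the 99.7% band of its plate's samples, either direction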
D1 mod – allosteric modulators of human D1 dopamine receptor; P21728; HEK293 D1, CRE-luciferase, dopamine EC30 potentiation; actives deviate in either direction; B-score at 10 µM; hit rate 5.9% among 58,000; AID 641;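 active means luminescence count or its row- and column-corrected plate score outside the 99.7% band of the plate's sample wells, on either side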
RORA act – activates the human nuclear receptor RORA | P35398 | CHO-K1 Gal4-RORA LBD luciferase reporter, luminescence; percent increase over mock-subtracted basal signal | activation, % at 10 µM | hit rate 1.5% among 65,000;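 active means activation above the mean of all tested compounds plus 3 SD, cut at about 49% in these data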;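 further: 0% = DMSO-treated RORA cells and 100% = added signal equal to DMSO minus mock-transfected cells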
HePTP inh – blocks human HePTP tyrosine phosphatase. recombinant HePTP phosphatase activity, OD absorbance. inhibition, % at 20 µM. hit rate 0.64% among 110,000. AID 521; in the data active means inhibition above about 50%; inconclusive means no clear call, values can overlap the other calls;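 further: plate controls were vehicle for no effect and reference inhibitor for full effect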
SF1 activator – activators of human nuclear receptor SF-1; Q13285; CHO-K1 Gal4-SF-1 LBD luciferase reporter; % increase over DMSO SF-1-specific signal; activation, % at 10 µM; hit rate 1.9% among 65,000; AID 522;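 active means activation above the mean activation of all tested compounds plus 3 SD, cut at about 50% in these data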
Target sequence (Q13285 whole entry, looked up, the tested form may be a part): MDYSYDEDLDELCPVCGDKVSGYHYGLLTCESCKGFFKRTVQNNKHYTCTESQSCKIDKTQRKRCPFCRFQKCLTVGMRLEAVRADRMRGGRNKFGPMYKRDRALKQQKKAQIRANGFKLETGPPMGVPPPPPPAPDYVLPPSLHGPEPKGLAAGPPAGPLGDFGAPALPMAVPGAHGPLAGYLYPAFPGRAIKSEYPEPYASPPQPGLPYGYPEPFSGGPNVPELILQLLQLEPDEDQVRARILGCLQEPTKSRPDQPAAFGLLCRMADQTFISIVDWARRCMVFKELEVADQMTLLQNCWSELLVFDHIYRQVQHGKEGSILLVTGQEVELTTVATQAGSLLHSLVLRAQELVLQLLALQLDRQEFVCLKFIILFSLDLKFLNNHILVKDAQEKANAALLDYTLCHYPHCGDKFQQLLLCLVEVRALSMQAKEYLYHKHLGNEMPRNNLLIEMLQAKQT
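material = CHO-K1 cells with Gal4–hSF-1 LBD chimera plus Gal4-driven luciferase | compound = 10 µM single point, 1% DMSO | incubation = 20 h compound exposure at 37 °C after 1 h cell settling | measured by = SteadyLite luciferase luminescence | evaluation = percent activation relative to DMSO median and mock-transfected background | control set = DMSO negative control and −SF1 background wells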
M1 antagonist – M1 muscarinic receptor (rat) antagonism; CHO-M1 cells, Fluo-4 calcium, ACh EC80 antagonist mode; hits give low values; hit rate 3.4% among 64,000; B-score at 10 µM; AID 628;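 active means calcium fluorescence response, raw or row-and-column corrected B-score, differing from the plate sample mean either way at a set confidence level, mostly lower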
M1 ag confirm – confirmation of rat M1 muscarinic receptor agonists. CHO-M1 cells, Fluo-4 calcium fluorescence, agonist mode; actives lie on both sides. shares compounds with M1 agonist. hit rate 19% among 1,700. fluorescence change (max-min) at 10 µM;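 active means fluorescence change differs from the solvent-only DMSO control mean at a set confidence level in both duplicate runs; inconclusive means differs from solvent-only control mean in just one of two runs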;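 further: an EC20 dose of acetylcholine follows compound addition during the same imaging run; raw fluorescence intensity difference in instrument units with no normalization to controls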
M4 agonist ctr – activates rat M4 receptor in counter-screen for M1 agonists | hit rate 9% among 1,700 | fluorescence change (max-min) at 10 µM | shares compounds with M1 agonist | CHO M4/Gqi5 cells, Fluo-4 calcium fluorescence, agonist mode; actives lie on both sides | AID 1741;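 active means fluorescence change differing from the plate's solvent-only control wells at 99.7% confidence in both duplicates, whether higher or lower; inconclusive means differs from solvent controls in only one of two duplicates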
D1 PAM confirm – confirmation of human D1 dopamine receptor allosteric modulators; shares compounds with D1 mod; HEK293 D1 CRE-luciferase, dopamine EC30 potentiation; hits give high values; luminescence at 10 µM; hit rate 88% among 2,200;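 active means luminescence in either of two replicates above the same-plate mean plus 3 SD of the low-dose dopamine control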
D1 ag no DA – D1 (human) signaling in absence of dopamine; shares compounds with D1 mod; HEK293 D1 CRE-luciferase, luminescence, no dopamine; hits give high values; luminescence at 10 µM; hit rate 0.8% among 1,900; AID 646; in the data active means luminescence above about 3900
Isoprot counter – alters isoproterenol CRE-luciferase response in HEK293 cells | calls only at 10 µM | shares compounds with D1 mod | hit rate 63% among 2,200 | HEK293 D1 CRE-luciferase, isoproterenol EC30 counter-screen;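 active means luminescence in either replicate above plate mean of wells with a partly effective reference agonist dose plus 3 SD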;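 further: isoproterenol raises cAMP through native beta-adrenoceptor Gs so signal bypasses D1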
* = called active by the depositor; i = inactive; u = inconclusive; x = not tested or not shown; + = active, no number. Most compounds without a hit are left out; they make up all but 8.2% or so of the library.

SMILES | M1 agonist | D1 mod | RORA act | HePTP inh | SF1 activator | M1 antagonist | M1 ag confirm | M4 agonist ctr | D1 PAM confirm | D1 ag no DA | Isoprot counter
COc1cc(CN2CCN(C3CCC(c4ccccc4)CC3)CC2)cc(OC)c1OC (stereo not drawn) | x | x | x | -1 | x | x | x | x | x | x | x
O=C(NCc1ccco1)C1CCN(c2nnc(-n3cccc3)s2)CC1 | 0.46 | x | 9 | -6 | -7 | -0.39 | x | x | x | x | x
COCCCNc1c2c3c(cccc3[nH]c1=O)C(=O)c1ccccc1-2 | 466* | 3* | x | -5 | x | -13* | 3166* | 2818* | 8772* | 1436 | i
Cc1ccc2nc(SCC(=O)Nc3cc(C)on3)[nH]c2c1 | -0.21 | -0.25 | -3 | 8 | -8 | -0.0064 | x | x | x | x | x
CCCNc1ncnc2nc[nH]c12 | -0.39 | x | -19 | 4 | -3 | 0.03 | x | x | x | x | x
O=C(C1CCCN(S(=O)(=O)c2cccnc2)C1)N1CCN(c2ccccn2)CC1 (stereo not drawn) | -0.062 | 0.034 | 5 | 6 | -1 | -0.4 | x | x | x | x | x
O=C(c1ccccc1S(=O)(=O)NCc1ccccc1)N1CCCC1 | 0.05 | x | -24 | 4 | -3 | 1.7 | x | x | x | x | x
CCOC(=O)C1CCCN(C(=O)c2cc3nc(-c4cccc(OC)c4)cc(C(F)(F)F)n3n2)C1 (stereo not drawn) | 3.7* | 11* | -4 | 12 | -10 | -1.5 | -15 | -28 | 14152* | 1432 | +
O=C1c2oc3ccc(F)cc3c(=O)c2C(c2ccc(F)cc2)N1CCCN1CCOCC1 (stereo not drawn) | -0.071 | -0.36 | -17 | -12 | 11 | 0.16 | x | x | x | x | x
CCN(CC)c1ccc2c(c1)OC(N)=C(C#N)C2c1cccnc1 (stereo not drawn) | 18* | 9.3* | -26 | 4 | -65 | -4.6* | 681* | 652* | 13200* | 2064 | +
O=C(Nc1ccc(Cc2ccncc2)cc1)c1ccc(S(=O)(=O)N2CCOCC2)cc1 | 13* | 0.26 | -35 | 7 | -7 | -2.5* | -17 | u | x | x | x
COC(=O)c1cn(CC(=O)N2CCCCCC2)c2ccccc12 | -0.61 | x | -4 | 10 | -1 | -0.018 | x | x | x | x | x
CCCCCCN1C=CC(=C2C(=O)c3ccccc3C2=O)C=C1 | x | x | x | -4 | x | x | x | x | x | x | x
COc1ccc(CN2C(=O)c3cccnc3C2Nc2cc(Cl)ccc2OC)cc1 (stereo not drawn) | 4.8* | 12* | -9 | 1 | 6 | 1.1 | -4.8 | -30 | 26704* | 1696 | +
COc1cc(NC(=O)c2cccc(C)c2)c(C(=O)O)cc1OC | x | x | x | 14 | x | x | x | x | x | x | x
Cc1sc(NC(=O)CSc2nnc(COc3ccccc3)n2C)c(C#N)c1C | 2.4* | 6.8* | -2 | -5 | -4 | -0.17 | u | -51 | 6452 | 1688 | i
COC(=O)c1ccc(C(=O)OC)c(NC(=O)COC(=O)C23CC4CC(CC(O)(C4)C2)C3)c1 | 5.3* | 3.1* | -18 | 1 | 3 | -1.7 | -6.2 | -22 | 5580* | 1192 | i
Cc1ccc(C)c2[nH]c(=O)c(CCNC(=O)c3cc4ccccc4o3)cc12 | 2.9* | 0.9 | 4 | 4 | -3 | -0.091 | u | -45 | x | x | x
O=C1NC(=Nc2cccnc2)S/C1=C\c1ccc(F)cc1 | x | x | x | 10 | x | x | x | x | x | x | x
CC1Cc2ccccc2N1C(=O)c1ccc2snnc2c1 (stereo not drawn) | 7.5* | 15* | 4 | 1 | -14 | 0.31 | -18 | u | 13280* | 1492 | +
CCOC(=O)COc1ccc2oc(=O)cc(C)c2c1 | x | x | x | 8 | x | x | x | x | x | x | x
